Data: ChEMBL document CHEMBL5058577, “EUbOPEN Chemogenomics Library 2 (Multiplex)” (2022)

System: U2OS
Test: Multiplex assay against U2OS
Format: toxicity, cell-based
Details: human
Procedure, shortened: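 Values for tubulin, mitochondrial-mass and membrane-permeability phenotypes are per cents of cells with healthy nuclei. These cells were identified by CellPathfinder machine-learning gating of live cells that had been stained at seeding with Hoechst33342, BioTracker Green Microtubule Cytoskeleton Dye, MitoTracker Red and Annexin V Alexa Fluor 680 and imaged on a CQ1 microscope at 37°C and 5% CO2 after compound addition. The gating first set Hoechst high-intensity objects apart from normal cells, then split normal cells into healthy, pyknosed or fragmented nuclei, and pyknosed cells into mitotic or apoptotic.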

[1] = 12 h, 1 µM, compound concentration 1 uM, replicate 1
[2] = 12 h, 1 µM, compound concentration 1 uM, replicate 2
[3] = 12 h, 10 µM, compound concentration 10 uM, replicate 1
[4] = 12 h, 10 µM, compound concentration 10 uM, replicate 2
[5] = 24 h, 1 µM, compound concentration 1 uM, replicate 1
[6] = 24 h, 1 µM, compound concentration 1 uM, replicate 2
[7] = 24 h, 10 µM, compound concentration 10 uM, replicate 1
[8] = 24 h, 10 µM, compound concentration 10 uM, replicate 2
[9] = 48 h, 1 µM, compound concentration 1 uM, replicate 1
[10] = 48 h, 1 µM, compound concentration 1 uM, replicate 2
[11] = 48 h, 10 µM, compound concentration 10 uM, replicate 1
[12] = 48 h, 10 µM, compound concentration 10 uM, replicate 2

**Q.** `CCc1cc2cc(NS(=O)(=O)c3ccc(C#N)cc3)ccc2n(CC)c1=O` was tested. Which “Population Apoptotic (%)” value [1] did it give?
**A.** 88%

**Q.** What about the “Population Fragmented Nuclei (%)” value [1] of the same molecule?
**A.** 30%

**Q.** And the “Population Healthy Nuclei (%)” value [1]?
**A.** 60%

**Q.** And the “Population Hoechst High Intensity Objects (%)” value [1]?
**A.** 3%

**Q.** What about the “Population Membrane Permeable-Phenotype (%)” value [1] of the same molecule?
**A.** 4%

**Q.** What about the “Population Mitochondria Different-Phenotype (%)” value [1] of the same molecule?
**A.** 2%

**Q.** And the “Population Mitotic Cells (%)” value [1]?
**A.** 11%

**Q.** And the “Population Normal (%)” value [1]?
**A.** 96%

**Q.** And the “Population Pyknosed Nuclei (%)” value [1]?
**A.** 9%

**Q.** And the “Population Tubulin-Different-Phenotype (%)” value [1]?
**A.** 2%

**Q.** And the “Total Cell Count” value [1]?
**A.** 286

**Q.** What about the “Population Apoptotic (%)” value [2] of the same molecule?
**A.** 100%

**Q.** And the “Population Fragmented Nuclei (%)” value [2]?
**A.** 26%

**Q.** What about the “Population Healthy Nuclei (%)” value [2] of the same molecule?
**A.** 70%

**Q.** And the “Population Hoechst High Intensity Objects (%)” value [2]?
**A.** 1%

**Q.** What about the “Population Membrane Permeable-Phenotype (%)” value [2] of the same molecule?
**A.** 8%

**Q.** What about the “Population Mitotic Cells (%)” value [2] of the same molecule?
**A.** 0%

**Q.** And the “Population Normal (%)” value [2]?
**A.** 98%

**Q.** And the “Population Pyknosed Nuclei (%)” value [2]?
**A.** 3%

**Q.** And the “Population Tubulin-Different-Phenotype (%)” value [2]?
**A.** 7%

**Q.** What about the “Total Cell Count” value [2] of the same molecule?
**A.** 113

**Q.** And the “Population Apoptotic (%)” value [3]?
**A.** 66%

**Q.** What about the “Population Fragmented Nuclei (%)” value [3] of the same molecule?
**A.** 28%

**Q.** And the “Population Healthy Nuclei (%)” value [3]?
**A.** 64%

**Q.** And the “Population Hoechst High Intensity Objects (%)” value [3]?
**A.** 2%

**Q.** And the “Population Membrane Permeable-Phenotype (%)” value [3]?
**A.** 9%

**Q.** And the “Population Mitochondria Different-Phenotype (%)” value [3]?
**A.** 3%

**Q.** And the “Population Mitotic Cells (%)” value [3]?
**A.** 33%

**Q.** And the “Population Normal (%)” value [3]?
**A.** 97%

**Q.** What about the “Population Pyknosed Nuclei (%)” value [3] of the same molecule?
**A.** 6%

**Q.** And the “Population Tubulin-Different-Phenotype (%)” value [3]?
**A.** 4%

**Q.** What about the “Total Cell Count” value [3] of the same molecule?
**A.** 220

**Q.** What about the “Population Apoptotic (%)” value [4] of the same molecule?
**A.** 87%

**Q.** What about the “Population Fragmented Nuclei (%)” value [4] of the same molecule?
**A.** 13%

**Q.** And the “Population Healthy Nuclei (%)” value [4]?
**A.** 80%

**Q.** And the “Population Membrane Permeable-Phenotype (%)” value [4]?
**A.** 6%

**Q.** What about the “Population Mitotic Cells (%)” value [4] of the same molecule?
**A.** 12%

**Q.** And the “Population Pyknosed Nuclei (%)” value [4]?
**A.** 5%

**Q.** And the “Total Cell Count” value [4]?
**A.** 139

**Q.** What about the “Population Apoptotic (%)” value [5] of the same molecule?
**A.** 85%

**Q.** And the “Population Fragmented Nuclei (%)” value [5]?
**A.** 29%

**Q.** And the “Population Healthy Nuclei (%)” value [5]?
**A.** 61%

**Q.** What about the “Population Hoechst High Intensity Objects (%)” value [5] of the same molecule?
**A.** 2%

**Q.** And the “Population Membrane Permeable-Phenotype (%)” value [5]?
**A.** 9%

**Q.** And the “Population Mitochondria Different-Phenotype (%)” value [5]?
**A.** 2%

**Q.** And the “Population Mitotic Cells (%)” value [5]?
**A.** 14%

**Q.** And the “Population Normal (%)” value [5]?
**A.** 97%

**Q.** What about the “Population Pyknosed Nuclei (%)” value [5] of the same molecule?
**A.** 8%

**Q.** What about the “Population Tubulin-Different-Phenotype (%)” value [5] of the same molecule?
**A.** 6%

**Q.** And the “Total Cell Count” value [5]?
**A.** 335

**Q.** And the “Population Apoptotic (%)” value [6]?
**A.** 88%

**Q.** What about the “Population Fragmented Nuclei (%)” value [6] of the same molecule?
**A.** 16%

**Q.** And the “Population Healthy Nuclei (%)” value [6]?
**A.** 75%

**Q.** What about the “Population Hoechst High Intensity Objects (%)” value [6] of the same molecule?
**A.** 1%

**Q.** What about the “Population Membrane Permeable-Phenotype (%)” value [6] of the same molecule?
**A.** 7%

**Q.** And the “Population Mitochondria Different-Phenotype (%)” value [6]?
**A.** 7%

**Q.** What about the “Population Mitotic Cells (%)” value [6] of the same molecule?
**A.** 11%

**Q.** What about the “Population Normal (%)” value [6] of the same molecule?
**A.** 98%

**Q.** What about the “Population Pyknosed Nuclei (%)” value [6] of the same molecule?
**A.** 7%

**Q.** And the “Population Tubulin-Different-Phenotype (%)” value [6]?
**A.** 3%

**Q.** What about the “Total Cell Count” value [6] of the same molecule?
**A.** 126

**Q.** What about the “Population Apoptotic (%)” value [7] of the same molecule?
**A.** 95%

**Q.** And the “Population Fragmented Nuclei (%)” value [7]?
**A.** 23%

**Q.** What about the “Population Healthy Nuclei (%)” value [7] of the same molecule?
**A.** 67%

**Q.** And the “Population Hoechst High Intensity Objects (%)” value [7]?
**A.** 3%

**Q.** What about the “Population Membrane Permeable-Phenotype (%)” value [7] of the same molecule?
**A.** 4%

**Q.** What about the “Population Mitochondria Different-Phenotype (%)” value [7] of the same molecule?
**A.** 2%

**Q.** And the “Population Mitotic Cells (%)” value [7]?
**A.** 4%

**Q.** What about the “Population Normal (%)” value [7] of the same molecule?
**A.** 96%

**Q.** And the “Population Pyknosed Nuclei (%)” value [7]?
**A.** 9%

**Q.** What about the “Population Tubulin-Different-Phenotype (%)” value [7] of the same molecule?
**A.** 1%

**Q.** And the “Total Cell Count” value [7]?
**A.** 263

**Q.** And the “Population Apoptotic (%)” value [8]?
**A.** 80%

**Q.** And the “Population Fragmented Nuclei (%)” value [8]?
**A.** 14%

**Q.** What about the “Population Healthy Nuclei (%)” value [8] of the same molecule?
**A.** 79%

**Q.** And the “Population Membrane Permeable-Phenotype (%)” value [8]?
**A.** 6%

**Q.** And the “Population Mitotic Cells (%)” value [8]?
**A.** 20%

**Q.** And the “Population Pyknosed Nuclei (%)” value [8]?
**A.** 6%

**Q.** And the “Population Tubulin-Different-Phenotype (%)” value [8]?
**A.** 2%

**Q.** What about the “Total Cell Count” value [8] of the same molecule?
**A.** 159

**Q.** And the “Population Apoptotic (%)” value [9]?
**A.** 89%

**Q.** And the “Population Fragmented Nuclei (%)” value [9]?
**A.** 21%

**Q.** And the “Population Healthy Nuclei (%)” value [9]?
**A.** 70%

**Q.** What about the “Population Hoechst High Intensity Objects (%)” value [9] of the same molecule?
**A.** 2%

**Q.** What about the “Population Membrane Permeable-Phenotype (%)” value [9] of the same molecule?
**A.** 6%

**Q.** And the “Population Mitochondria Different-Phenotype (%)” value [9]?
**A.** 3%

**Q.** And the “Population Mitotic Cells (%)” value [9]?
**A.** 10%

**Q.** What about the “Population Normal (%)” value [9] of the same molecule?
**A.** 97%

**Q.** And the “Population Pyknosed Nuclei (%)” value [9]?
**A.** 8%

**Q.** What about the “Population Tubulin-Different-Phenotype (%)” value [9] of the same molecule?
**A.** 2%

**Q.** What about the “Total Cell Count” value [9] of the same molecule?
**A.** 450

**Q.** What about the “Population Apoptotic (%)” value [10] of the same molecule?
**A.** 84%

**Q.** And the “Population Fragmented Nuclei (%)” value [10]?
**A.** 19%

**Q.** What about the “Population Healthy Nuclei (%)” value [10] of the same molecule?
**A.** 73%

**Q.** And the “Population Hoechst High Intensity Objects (%)” value [10]?
**A.** 3%

**Q.** And the “Population Mitochondria Different-Phenotype (%)” value [10]?
**A.** 5%

**Q.** What about the “Population Mitotic Cells (%)” value [10] of the same molecule?
**A.** 15%

**Q.** What about the “Population Normal (%)” value [10] of the same molecule?
**A.** 96%

**Q.** And the “Population Pyknosed Nuclei (%)” value [10]?
**A.** 6%

**Q.** And the “Population Tubulin-Different-Phenotype (%)” value [10]?
**A.** 3%

**Q.** And the “Total Cell Count” value [10]?
**A.** 192

**Q.** What about the “Population Apoptotic (%)” value [11] of the same molecule?
**A.** 88%

**Q.** What about the “Population Fragmented Nuclei (%)” value [11] of the same molecule?
**A.** 18%

**Q.** And the “Population Healthy Nuclei (%)” value [11]?
**A.** 72%

**Q.** And the “Population Hoechst High Intensity Objects (%)” value [11]?
**A.** 3%

**Q.** What about the “Population Membrane Permeable-Phenotype (%)” value [11] of the same molecule?
**A.** 6%

**Q.** And the “Population Mitochondria Different-Phenotype (%)” value [11]?
**A.** 2%

**Q.** And the “Population Mitotic Cells (%)” value [11]?
**A.** 11%

**Q.** What about the “Population Normal (%)” value [11] of the same molecule?
**A.** 96%

**Q.** And the “Population Pyknosed Nuclei (%)” value [11]?
**A.** 9%

**Q.** What about the “Population Tubulin-Different-Phenotype (%)” value [11] of the same molecule?
**A.** 3%

**Q.** And the “Total Cell Count” value [11]?
**A.** 387

**Q.** What about the “Population Apoptotic (%)” value [12] of the same molecule?
**A.** 96%

**Q.** And the “Population Fragmented Nuclei (%)” value [12]?
**A.** 15%

**Q.** And the “Population Healthy Nuclei (%)” value [12]?
**A.** 73%

**Q.** And the “Population Hoechst High Intensity Objects (%)” value [12]?
**A.** 2%

**Q.** And the “Population Membrane Permeable-Phenotype (%)” value [12]?
**A.** 8%

**Q.** And the “Population Mitochondria Different-Phenotype (%)” value [12]?
**A.** 3%

**Q.** And the “Population Mitotic Cells (%)” value [12]?
**A.** 3%

**Q.** And the “Population Normal (%)” value [12]?
**A.** 97%

**Q.** What about the “Population Pyknosed Nuclei (%)” value [12] of the same molecule?
**A.** 11%

**Q.** What about the “Population Tubulin-Different-Phenotype (%)” value [12] of the same molecule?
**A.** 7%

**Q.** What about the “Total Cell Count” value [12] of the same molecule?
**A.** 248
